Reference: the RNAGym collection of RNA variant scans (doi:10.1126/science.aae0568)
Fewer inactive variants are shown than the library holds.

B1: tRNA (parent)
chain: GUUCCGUUGGCGUAAUGGUAACGCGUCUCCCUCCUAAGGAGAAGACUGCGGGUUCGAGUCCCGUACGGAACG

Variants of: B1
Test: yeast fitness relative to wild type (ratio to wild type); higher = fitter; tRNA-Arg(CCU), competitive growth, 37 C, YPD
Method in brief: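 Variants of the tRNA-Arg(CCU) gene were chemically synthesised with a 3% per-site mutation rate across 69 sites and placed at the native genomic locus in Saccharomyces cerevisiae. Six parallel replicates of the pooled strains were competed in YPD at 37°C for 24 hours, and gene amplicons from the start and end populations were read by 100-nucleotide paired-end sequencing. Darwinian fitness relative to wild type was derived from changes in genotype frequencies. Genotypes required ≥ 100 starting reads, and estimates < 0.5 were set to 0.5.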

Row | Variant | yeast fitness
1 | GUUCCGUUGGCGUAAUCGUAACGCGUCUCCCUCCUAAGGAGAAGAGUGCGGGUUCGAGUCCCGUACGGAACG | 0.747
2 | GUUCCGUUGGCGUAAUCGUAACGCGUCUCGCUCCUAAGGAGAAGACUGCGGGUUCGCGUCGCGUACGGAACG | 0.613
3 | GUUCCGUUGGCGUAAUCGUAACGCGUCUCGCUCCUAAGGAGAAGACUGUGGGUUCGCGUCGCGUACGGAACG | ≤ 0.5
4 | GUUCCGUUGGCGUAAUCGUAACGGGUCUCCCUCCUAAGGAGAAGACUGCGGGUUCGAGUCCCCUACGGAACG | ≤ 0.5
5 | GUUCCGUUGGCGUAAUCGUAACGCGUGUACCUCCUAAGGAGAAGACUGCGGGUUCGAGUCCCGUACGGAACG | ≤ 0.5
6 | GUUCCGUUGGCGUAAUCGUAACGCGUCUGCCUCCUAAGGAGAAGACUGCGGGUUCGAGUCCCGUCCGGAACG | 0.629
7 | GUUCCGUUGGCGUAAUCGUAACGCGUCUACCUCCUAAGGAGAAGACUGCGGGUUCGUGUCCCGUACGGAACG | ≤ 0.5
8 | GUUCCGUUGGCGUAAUCGUAACGAGUCUCCCUCCUAAGGAGAAGACAGCGGGUUCGAGUCCCGUAUGGUACG | ≤ 0.5
9 | GUUCCGUUGGCGUAAUCGUAACGCGUCUCGCUGCUAAGGAGAAGACUGCGGGUUCGAGUCCCGUACGGAACG | ≤ 0.5
10 | GUUCCGUUGGCGUAAUCGUAACGCGUCUCCCUUCUAAGGAGAGGACUGCGGGUUCGAGUCCCGUACGGAACG | ≤ 0.5
11 | GUUCCGUUGGCGUAAUCGUAACGCCUCUCCCUCCUAAGGAGAAGACUGCAGGUUCGAGCCCCGUACGAAACG | ≤ 0.5
12 | GUUCCGUUGGCGUAAUCGUAACGGGUCACUCUCCUAAGGAGAAGACUGCGGGUUCGAGUCCCGUACGGAACG | 0.646
13 | GUUCCGUUGGCGUAAUCGUAACGCGUCUCCCUCCUAAGGAGAAGACUGCGGGUUCGAGUCUUGUAAGGAACG | 0.593
14 | GUUCCGUUGGCGUAAUCCUAACGCGUCUCGCUCCUAAGGAGAAGACUGCGGGAUCGAGUCCCGGACGGAACG | ≤ 0.5
15 | GUUCCGUUGGCGUAAUCGUAACGCGUCUCCCUCUUAAGGAGAAGACUGCGGGUUCGAGUCCCGUACGGAACG | 0.529
16 | GUUCCGUUGGCGUAAUCGUAACGCGUUUCCCUCCUAAGGAGAAGACUGCGGGUUCGAGUCCCGUACCGAACG | ≤ 0.5
17 | GUUCCGUUGGCGUAAUCGUAACGAGUCUCCCUCCUAAGGAGAAGCCUGCGGGUUCGAGUCCCGUACGGAACG | 0.508
18 | GUUCCGUUGGCGUAAUCGUAACGCCUCUCCCUCCUAAGGAGAAGACUGCGGGUUCGAGUCCCGUACGGAACG | 0.658
19 | GUUCCGUUGGCGUAAUCGUAACGAGUCUCCCUCCUUAGGACAAGACUGCGGGUUCGAGUCCCGUACGGAACG | ≤ 0.5
20 | GUUCCGUUGGCGUAAUCGUAAUGCGUCUCCCUCCUAAGGAGAAGACUGCGGGUUCGAGUGCCGUACGGAACG | 0.719
21 | GUUCCGUUGGCGUAAUCCUAACGCGUCUCCCUCCUAAGGAGAAGACUGCGGGUUCGAGUCCCCCACGGAACG | ≤ 0.5
22 | GUUCCGUUGGCGUAAUCGUAACGAGUCUCCCUCCUAAGGAGAAGACAGCGGGUUCGAGUCCCGUACGGAACG | ≤ 0.5
23 | GUUCCGUUGGCGUAAUCGUAACGCGUCUCCCUCCUAAGGAGAAACCUGCGGGUUCGAGUCCCGUACGGAACG | ≤ 0.5
24 | GUUCCGUUGGCGUAAUCGUAACGCGUCUCCCUCCUAAGGAGAAGACUGCGGGUUCGAGUCCCGUAUGGAACG | 0.705
25 | GUUCCGUUGGCGUAAUCGUAACGCGUCUCCCUCCUAAGGAGAAGACUCCGGGUUCGAGUCCCGUACCGAACG | ≤ 0.5

Row | Variant | yeast fitness
26 | GUUCCGUUGGCGUAAUCGUAACGCGUCUACCUCCUGAGGAGAUGACUGCGGGUUCGAGUCCCGUACGGAACG | ≤ 0.5
27 | GUUCCGUUGGCGUAAUCCUAACGCGUCUCCCUCCUAAGGAGAAGACUGCGGGUUCGAGUCCCGUACGGAACG | 0.576
28 | GUUCCGUUGGCGUAAUCGUAACGCGUCUCCCUGCUAAGGAGAAGACUUCGGGUUCGAGUCCCGUACGGAACG | ≤ 0.5
29 | GUUCCGUUGGCGUAAUCGUAACGUGUCUCCCUCCUAAGGAGAAGACUGCGGGUUCGAGUCCCGUACGGAACG | 0.607
30 | GUUCCGUUGGCGUAAUCGUAACGAGUCUCCCUCCUAAGGAGAAGACUGCGGGUUCGAGUCCCGUACGGAACG | 0.56
31 | GUUCCGUUGGCGUAAUCGUAACGCGUCUCGCUCCUAAGGAGAAGACUGCGGGUUGGAGUCCCGUACGGAGCG | ≤ 0.5
32 | GUUCCGUUGGCGUAAUCGUAACGCGUCUCCCUGCUAAGGAGAAGACUGCGGGUUCGAGGCCCGUACGGUACG | 0.665
33 | GUUCCGUUGGCGUAAUCGUAACGCGUCUGCCUCCUACGGAGAAGACUGCGGGUUCGAGUCCCGCACGGAACG | 0.771
34 | GUUCCGUUGGCGUAAUCGUAACGCGUUUCCCUCCUAAGGAGAAGACUGCGGGGUCGAGUCCCGUACGGAACG | ≤ 0.5
35 | GUUCCGUUGGCGUAAUCGUAACGCGUCUGCCUCCUAAGGAGAGGACUGCGGGUUCGAGUCCCGUACGGAACG | ≤ 0.5
36 | GUUCCGUUGGCGUAAUCGUAACGCGUCUCCCUCCUAAGGAGAAGACUGCAGGUUCGAGUCCCGUACGGAACG | 0.616
37 | GUUCCGUUGGCGUAAUCGUAACGUGUCUCCCUCCUGAGGAGAAGACUGCGGGUUCGAGUCCCGUACGGAACG | 0.607
38 | GUUCCGUUGGCGUAAUCGUAACGCGUCUCCCUACUAAGGAGAAGACUGCGGGUUAGAGUCCCGUACGGAACG | 0.672
39 | GUUCCGUUGGCGUAAUCGUAACGCCUCUCCCUCCUAAGGAGAAGACUGCGGGUUCGAGUCCCGUAUGGAACG | ≤ 0.5
40 | GUUCCGUUGGCGUAAUCGUAACGCGUCUCCCUCCUAAGCAGAAGACUGCGGGUUCGAGUCCCGUACGGAACG | 0.59
41 | GUUCCGUUGGCGUAAUCGUAACGCGUCUCCCUCCUAAGGAAAAGACUGCGGGUUCCAGUCCCGUACGGAACG | 0.619
42 | GUUCCGUUGGCGUAAUCGUAACGCAUCUCCCACCUAAGGAGAGGACUGCGGGUUCGUGUCCCGUACGGAACG | 0.546
43 | GUUCCGUUGGCGUAAUCGUAACGCGUCUCCCUCCUAAGGAGAAGACUGGGGGUUCGAGUCCCGUACGGAACG | 0.743
44 | GUUCCGUUGGCGUAAUCGUAACGCGUCUCCCUUCUAAGGAGAAGACUGCGGGUUCGAGUCCCGUACGGAACG | 0.556
45 | GUUCCGUUGGCGUAAUCGUAACGCGUCUCCCUCCUAAGGAGAAGACUGCGGGUUCGAGUCCUGUCCGGAACG | 0.593
46 | GUUCCGUUGGCGUAAUCGUAACGCGUCUCGCUCCUAAGGAGAAGACUGCGGGUUCGAGUGCCAUUUGGAACG | 0.549
47 | GUUCCGUUGGCGUAAUCGUAACGCGUCUCCCUCCUAAGGAGAAGACUGUGGGUUCGAGUCCCCUACGGAACG | ≤ 0.5
48 | GUUCCGUUGGCGUAAUCGUAACGCGUCUCCCUCCUAAGGAGAAGACUCCGGGUUCGAGUCCCGUACGGAACG | 0.709
49 | GUUCCGUUGGCGUAAUCGUAACGGGUCUCCCUCUUAAGGAGAAGACUGCGGGUUCGAGUCCCGUACGGAACG | 0.527
50 | GUUCCGUUGGCGUAAUCGUAACGCCACUGCCUCCUUAGAAGAAGAUUGCGGGUUUGAGUCCCGUACGGAACG | ≤ 0.5

Row | Variant | yeast fitness
51 | GUUCCGUUGGCGUAAUCGUAACCCGUCUCCCUCCUAAGGAGAUGACUGAGGGUUCGAGUCCCGUAUGGAUCG | 0.603
52 | GUUCCGUUGGCGUAAUCGUAACGCGUCUCCCUCCUAAGCAGAAGACUGCGGGUUCGAGUCCCAUACGGAACG | ≤ 0.5
53 | GUUCCGUUGGCGUAAUCGUAACGCGUCUCCGUCCUAAGGAGAAGCCUGCGGGUCAGAGUCCCGUACGGAACG | ≤ 0.5
54 | GUUCCGUUGGCGUAAUCGUAACGCGUCUCCCUGCUAAGGAGAAGACUGCGGGUUCGAGUCCCGUACGGAGCG | ≤ 0.5
55 | GUUCCGUUGGCGUAAUCCGAACGGGUCUCCCUCCUAAGGAGAAGACUGCGGGUUCGAGUCCCGUACGGAACG | ≤ 0.5
56 | GUUCCGUUGGCGUAAUCGUAACGCGUCUCCCUUCUACGGAGAAGACUGCGGGUUCGAGUCCCGUACGGAACG | ≤ 0.5
57 | GUUCCGUUGGCGUAAUCGUAACGCGUCUCCCUCCUAAGGAGAAGACUGCGGGUUUGAGUCCCGUACGGAACG | 0.598
58 | GUUCCGUUGGCGUAAUCGUAACGCGUCUCCCUCCUAAGGAGAAGACUGCGGGUUGGAGUCCCGUACGGAACG | 0.616
59 | GUUCCGUUGGCGUAAUCGUAACGCGUCUCCCUCCUAAGGAGAAGACUGCGGGUUAGAGUCCCGUACGGAACG | ≤ 0.5
60 | GUUCCGUUGGCGUAAUCGUAACGCGUUUCCCUCUUAAGGAGUAGACUGCGGGUUCGAGUCCCGUACGGAACG | ≤ 0.5
61 | GUUCCGUUGGCGUAAUCGUAACGCGUCUCCCUCCUAAGAAGAAGACUGCGGAUUCGAGUCCCGUACGGAACG | ≤ 0.5
62 | GUUCCGUUGGCGUAAUCGUAACGCGUCUGCCUCCUAAGAAGAAGACUGCGGGUUCGAGUCCCGUACGGAACG | ≤ 0.5
63 | GUUCCGUUGGCGUAAUCGUAACGCGUCUCCAUCCUAAGGAGAAGACUGCGGGUUCGAGUCCCGUACGGAACG | 0.551
64 | GUUCCGUUGGCGUAAUCGUAACUCGUCACCGUCCUAAGGAGAAGACUGCGGGUUCGAGUCCCGUACGGAACG | 0.655
65 | GUUCCGUUGGCGUAAUCGUAACACCUCUGCCUCCUUAGAAGAAGAUUGCGGGUUUGAGUCCCGUACGGAACG | ≤ 0.5
66 | GUUCCGUUGGCGUAAUCGUAACCCGUCUCCCUCCUAAGGAGAAGACUGCGGGUUCGAGUCCCGUACGGAACG | 0.517
67 | GUUCCGUUGGCGUAAUCGUAACGCCUCUCUCUCCUAAGGAGAAGACUGCGGGUUCGAGUCCCGUCCGGAACG | ≤ 0.5
68 | GUUCCGUUGGCGUAAUCGUAACGCGUCUCCCUCAUAAGGAGUCGACUGCGGGUUCGAGUCCCGUACGGAACG | ≤ 0.5
69 | GUUCCGUUGGCGUAAUCGUAACGUGUCUCCCUCCUAAGGAAAAGACUGCGGGUUCGAGUCCCGUACGGAACG | ≤ 0.5
70 | GUUCCGUUGGCGUAAUCGUAACGCGUUUCCCUCCUAAGGAGAAGACUGCGGGUUCGAGUCACGUACGGAACG | 0.537
71 | GUUCCGUUGGCGUAAUCCUGACGCGUCUCACUCCUAAGGAGAAGACUGCAGGUUCGAGUCCCGUACGGCACG | ≤ 0.5
72 | GUUCCGUUGGCGUAAUCGUAACGGGUCACUCUCCUAAGGAGAAGACUGUGGGUUCGAGUCCCGUUCGGCACG | ≤ 0.5
73 | GUUCCGUUGGCGUAAUCGUAACGCGUCUCCCUCCUAAGGAGAAGACUGCGAGUUCGAGUCCCGUCCGGAACG | ≤ 0.5
74 | GUUCCGUUGGCGUAAUCGUAACGCGUCUCCAUCCUAAGGAGAAGACUGCGGGUUCGAGUACCGUUCGGAACG | 0.532
75 | GUUCCGUUGGCGUAAUCCUAACGCGUCUCCGUCCUAAGGAGGAGACUGCGGGUUCGAGUCCCGUACGGAACG | ≤ 0.5
